ChEMBL document CHEMBL2010735, “Bioactive hydroanthraquinones and anthraquinone dimers from a soft coral-derived Alternaria sp. fungus” (J Nat Prod, 2012)
In brackets after ≈: the same amount, converted by molar mass.

Tests used:
[1] = Cytotoxicity against human Hep3B cells after 6 days by MTT assay; assay type: functional, cell-based, Hep 3B2; conditions: 144 h
PC-3 = experiment: Cytotoxicity against human PC3 cells after 6 days by MTT assay; assay type: functional, cell-based; conditions: PC-3, 144 h
[2] = Cytotoxicity against human MCF7/ADR cells after 6 days by MTT assay; assay type: functional, cell-based; conditions: NCI/ADR-RES, 144 h
HepG2 = experiment: Cytotoxicity against human HepG2 cells after 6 days by MTT assay; assay type: functional, cell-based; conditions: HepG2, 144 h
HCT-116 = experiment: Cytotoxicity against human HCT116 cells after 6 days by MTT assay; assay type: functional, cell-based; conditions: HCT-116, 144 h
Escherichia coli = experiment: Antibacterial activity against Escherichia coli after 18 hrs by MTT assay; assay type: functional; conditions: in the assay text read “by broth dilution assay” for “by MTT assay”
Outline: (§1)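 Conventional broth dilution assay against a panel of nine bacterial strains including E. coli and S. albus; V. parahemolyticus also used as pathogenic test organism.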

[3] = system: Porcine reproductive and respiratory syndrome virus; experiment: Antiviral activity against Porcine reproductive and respiratory syndrome virus infected in CRL11171 cells assessed as inhibition of viral replication by RT-PCR analysis; assay type: functional, cell-based
Vibrio parahaemolyticus = experiment: Antibacterial activity against Vibrio parahaemolyticus after 18 hrs by MTT assay; assay type: functional; conditions: in the assay text read “by broth dilution assay” for “by MTT assay”; outline: as §1
Staphylococcus = experiment: Antibacterial activity against Staphylococcus albus after 18 hrs by MTT assay; assay type: functional; conditions: in the assay text read “by broth dilution assay” for “by MTT assay”; outline: as §1

SMILES	IC50 [1] [µM]	IC50 (PC-3) [µM]	IC50 [2] [µM]	IC50 (HepG2) [µM]	IC50 (HCT-116) [µM]	MIC (Escherichia coli) [µM]	IC50 [3] [µM]	MIC (Vibrio parahaemolyticus) [µM]	MIC (Staphylococcus) [µM]
COc1cc(O)c2c(c1)[C@H](O)[C@@H]1C(=C[C@@H](O)[C@@](C)(O)[C@@H]1O)C2=O (relative stereo)	> 100	> 100	> 100	> 100	> 100				
COc1cc(O)c2c(c1)C(=O)c1cc(C)c(O)c(-c3c(OC)cc4c(c3O)C(=O)C3=C(C4=O)[C@@H](O)[C@](C)(O)[C@H](O)[C@H]3O)c1C2=O [ALTERPORRIOL C]	51	27	98	53	24	2.5 (≈ 1.55 µg/mL)	39	2.5 (≈ 1.55 µg/mL)	> 20
COc1cc(O)c2c(c1)C(=O)c1cc(C)c(O)cc1C2=O [MACROSPORIN]						2.3 (≈ 0.654 µg/mL)		5 (≈ 1.42 µg/mL)	15 (≈ 4.26 µg/mL)
COc1cc(O)c2c(c1)[C@H](O)[C@@H]1[C@@H](C2=O)[C@H](O)[C@@H](O)[C@@](C)(O)[C@@H]1O [AMPELANOL]	> 100	> 100	> 100	> 100	> 100				
COc1cc(O)c2c(c1)[C@H](O)[C@@H]1C[C@](C)(O)[C@H](O)C[C@H]1C2=O (relative stereo)	> 100	> 100	> 100	> 100	> 100				
COc1cc(O)c2c(c1)C(=O)C1=C(C[C@@H](O)[C@@](C)(O)[C@@H]1O)C2=O [ALTERSOLANOL C]	8.2	7.6	3.2	8.9	2.2	0.62 (≈ 0.199 µg/mL)		1.25 (≈ 0.4 µg/mL)	12 (≈ 3.84 µg/mL)
COc1cccc2c1C(=O)c1c(O)c3c(c(O)c1C2=O)C[C@@](O)(C(=O)CO)C[C@@H]3O[C@H]1C[C@H](N)[C@@H](O)[C@H](C)O1 [EPIRUBICIN]	0.96	0.46	1.65	1.65	0.82				
COc1cc(O)c2c(c1)[C@@H](O)[C@H]1C[C@](C)(O)[C@H](O)C[C@@H]1C2=O (relative stereo) [TETRAHYDROALTERSOLANOL C]	> 100	> 100	> 100	> 100	> 100		65		
COc1cc(O)c2c(c1)[C@H](O)[C@H]1C[C@](C)(O)[C@@H](O)C[C@@H]1C2=O (relative stereo) [TETRAHYDROALTERSOLANOL E]	> 100	> 100	> 100	> 100	> 100				
COc1cc(O)c2c(c1)C(=O)C1=C(C[C@@H](O)[C@@](C)(O)C1)C2=O [ALTERSOLANOL B]	> 100	> 100	> 100	> 100	> 100				
COc1cc(O)c2c(c1)[C@H](O)[C@@H]1[C@H](C[C@@H](O)[C@@](C)(O)[C@@H]1O)C2=O [ALTERSOLANOL L]	> 100	> 100	> 100	> 100	> 100				
COc1cc(O)c2c(c1)[C@H](O)[C@H]1C[C@](C)(O)[C@H](O)C[C@@H]1C2=O [TETRAHYDROALTERSOLANOL B]	> 100	> 100	> 100	> 100	> 100				
COc1cc(O)c2c(c1)C(=O)c1cc(C)c(O)c(-c3c(OC)cc4c(c3O)C(=O)C3=C(C4=O)[C@@H](O)[C@](C)(O)[C@H](O)C3)c1C2=O [ALTERPORRIOL P]	21	6.4	23	20	8.6				
O=C(O)c1cn(C2CC2)c2cc(N3CCNCC3)c(F)cc2c1=O [CIPROFLOXACIN]						0.62 (≈ 0.205 µg/mL)		0.16 (≈ 0.053 µg/mL)	0.31 (≈ 0.103 µg/mL)
COc1cc(O)c2c(c1)C(=O)c1cc(C)c(O)c(-c3c(OC)cc4c(c3O)C(=O)c3cc(O)c(C)cc3C4=O)c1C2=O [ALTERPORRIOL Q]							22		
COc1cc(O)c2c(c1)[C@H](O)[C@H]1C[C@](C)(O)[C@H](OC(C)=O)C[C@@H]1C2=O	> 100	> 100	> 100	> 100	> 100				
